# Data published in ChEMBL document CHEMBL1122115, “Antimalarials. 13. 5-Alkoxy analogues of 4-methylprimaquine” (1982).
# Key:
# Assay type in all cases: functional
# Mus musculus [1] = assay: Antimalarial activity against Plasmodium berghei in mice (Mus musculus) at 640 mg/kg dose administered subcutaneously; toxic; settings: route subcutaneous
# Procedure, shortened: (§1)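 Primary mouse screen: groups of five mice infected with a lethal dose of P. berghei 3 days before drug administration. Drug given subcutaneously, routinely in sesame or peanut oil. Mean survival time compared with infected untreated controls; extension in survival time (ΔMST) taken as antimalarial activity.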
# Plasmodium cynomolgi [2] = assay: Radio curative antimalarial activity against Plasmodium cynomolgi in Rhesus monkey at 0.25 mg/kg (base/day) peroral dose; cured 0 of 3; settings: route oral
# Mus musculus [3] = assay: Antimalarial activity against Plasmodium berghei in mice (Mus musculus) at 40 mg/kg dose administered subcutaneously; active; settings: route subcutaneous; procedure, shortened: as §1
# Plasmodium cynomolgi [4] = assay: Radio curative antimalarial activity against Plasmodium cynomolgi in rhesus monkey at 0.75 mg/kg (base/day) peroral dose; cured 0 of 3; settings: route oral
# Mus musculus [5] = assay: Antimalarial activity against Plasmodium berghei in mice (Mus musculus) at 160 mg/kg dose administered subcutaneously; toxic; settings: route subcutaneous; procedure, shortened: as §1
# Mus musculus [6] = assay: Antimalarial activity against Plasmodium berghei in mice (Mus musculus) at 5 mg/kg dose administered subcutaneously; active; settings: route subcutaneous; procedure, shortened: as §1
# Mus musculus [7] = assay: Antimalarial activity against Plasmodium berghei in mice (Mus musculus) at 20 mg/kg dose administered subcutaneously; active; settings: route subcutaneous; procedure, shortened: as §1
# Mus musculus [8] = assay: Antimalarial activity against Plasmodium berghei in mice (Mus musculus) at 10 mg/kg dose administered subcutaneously; active; settings: route subcutaneous; procedure, shortened: as §1
# Mus musculus [9] = assay: Antimalarial activity against Plasmodium berghei in mice (Mus musculus) at 160 mg/kg dose administered subcutaneously; settings: route subcutaneous; procedure, shortened: as §1
# Mus musculus [10] = assay: Antimalarial activity against Plasmodium berghei in mice (Mus musculus) at 40 mg/kg dose administered subcutaneously; settings: route subcutaneous; procedure, shortened: as §1
# Mus musculus [11] = assay: Antimalarial activity against Plasmodium berghei in mice (Mus musculus) at 640 mg/kg dose administered subcutaneously; settings: route subcutaneous; procedure, shortened: as §1
# Mus musculus [12] = assay: Antimalarial activity against Plasmodium berghei in mice (Mus musculus) at 160 mg/kg dose administered subcutaneously; active; settings: route subcutaneous; procedure, shortened: as §1
# Mus musculus [13] = assay: Antimalarial activity against Plasmodium berghei in mice (Mus musculus) at 640 mg/kg dose administered subcutaneously; cure/1toxic; settings: route subcutaneous; procedure, shortened: as §1
# Plasmodium cynomolgi [14] = assay: Radio curative antimalarial activity against Plasmodium cynomolgi in rhesus monkey at 0.5 mg/kg (base/day) peroral dose; cured 13 of 14; settings: route oral
# Plasmodium cynomolgi [15] = assay: Radio curative antimalarial activity against Plasmodium cynomolgi in rhesus monkey at 0.25 mg/kg (base/day) peroral dose; cured 8 of 14; settings: route oral
# Plasmodium cynomolgi [16] = assay: Radio curative antimalarial activity against Plasmodium cynomolgi in rhesus monkey at 0.75 mg/kg (base/day) peroral dose; cured 1 of 1; settings: route oral
# Mus musculus [17] = assay: Antimalarial activity against Plasmodium berghei in mice (Mus musculus) at 20 mg/kg dose administered subcutaneously; settings: route subcutaneous; procedure, shortened: as §1
# Mus musculus [18] = assay: Antimalarial activity against Plasmodium berghei in mice (Mus musculus) at 320 mg/kg dose administered subcutaneously; active; settings: route subcutaneous; procedure, shortened: as §1
# Mus musculus [19] = assay: Antimalarial activity against Plasmodium berghei in mice (Mus musculus) at 80 mg/kg dose administered subcutaneously; settings: route subcutaneous; procedure, shortened: as §1
# Plasmodium cynomolgi [20] = assay: Radio curative antimalarial activity against Plasmodium cynomolgi in rhesus monkey at 0.25 mg/kg (base/day) peroral dose; cured 0 of 3; settings: route oral
# Mus musculus [21] = assay: Antimalarial activity against Plasmodium berghei in mice (Mus musculus) at 40 mg/kg dose administered subcutaneously; toxic; settings: route subcutaneous; procedure, shortened: as §1
# Plasmodium cynomolgi [22] = assay: Radio curative antimalarial activity against Plasmodium cynomolgi in rhesus monkey at 0.25 mg/kg (base/day) peroral dose; cured 0 of 2; settings: route oral
# Mus musculus [23] = assay: Antimalarial activity against Plasmodium berghei in mice (Mus musculus) at 320 mg/kg dose administered subcutaneously; active/3 toxic; settings: route subcutaneous; procedure, shortened: as §1
# Plasmodium cynomolgi [24] = assay: Radio curative antimalarial activity against Plasmodium cynomolgi in rhesus monkey at 0.75 mg/kg (base/day) peroral dose; cured 0 of 2; settings: route oral
# Plasmodium cynomolgi [25] = assay: Radio curative antimalarial activity against Plasmodium cynomolgi in rhesus monkey at 0.75 mg/kg (base/day) peroral dose; cured 4 of 4; settings: route oral
# Plasmodium cynomolgi [26] = assay: Radio curative antimalarial activity against Plasmodium cynomolgi in rhesus monkey at 0.5 mg/kg (base/day) peroral dose; cured 10 of 12; settings: route oral
# Mus musculus [27] = assay: Antimalarial activity against Plasmodium berghei in mice (Mus musculus) at 80 mg/kg dose administered subcutaneously; active; settings: route subcutaneous; procedure, shortened: as §1
# Mus musculus [28] = assay: Antimalarial activity against Plasmodium berghei in mice (Mus musculus) at 320 mg/kg dose administered subcutaneously; toxic; settings: route subcutaneous; procedure, shortened: as §1
# Plasmodium cynomolgi [29] = assay: Radio curative antimalarial activity against Plasmodium cynomolgi in rhesus monkey at 0.5 mg/kg (base/day) peroral dose; cured 1 of 1; settings: route oral
# Plasmodium cynomolgi [30] = assay: Radio curative antimalarial activity against Plasmodium cynomolgi in rhesus monkey at 0.25 mg/kg (base/day) peroral dose; cured 3 of 4; settings: route oral
# Mus musculus [31] = assay: Antimalarial activity against Plasmodium berghei in mice (Mus musculus) at 160 mg/kg dose administered subcutaneously; active/1 toxic; settings: route subcutaneous; procedure, shortened: as §1
# Mus musculus [32] = assay: Antimalarial activity against Plasmodium berghei in mice (Mus musculus) at 320 mg/kg dose administered subcutaneously; active/4 toxic; settings: route subcutaneous; procedure, shortened: as §1
# Plasmodium cynomolgi [33] = assay: Radio curative antimalarial activity against Plasmodium cynomolgi in rhesus monkey at 0.0625 mg/kg(base/day) peroral dose; Cured 0 of 5; settings: route oral
# Plasmodium cynomolgi [34] = assay: Radio curative antimalarial activity against Plasmodium cynomolgi in Rhesus monkey at 0.125 mg/kg(base/day) peroral dose; Cured 11 of 13; settings: route oral
compound,measurement,setting,value
CCC(CCCN)Nc1cc2c(c3c(C)ccnc13)OCCO2 (centres undefined),Delta MST,Mus musculus [1],5 days
same,Cured animals,Plasmodium cynomolgi [2],0
same,Delta MST,Mus musculus [3],7.6 days
same,Cured animals,Plasmodium cynomolgi [4],0
same,Delta MST,Mus musculus [5],5 days
same,Delta MST,Mus musculus [6],7.8 days
same,Delta MST,Mus musculus [7],7.2 days
same,Delta MST,Mus musculus [8],7.6 days
Cc1ccnc2c(NC(C)CCCN)cc3c(c12)OCO3 (centres undefined),Delta MST,Mus musculus [9],0.1 days
same,Delta MST,Mus musculus [10],0.1 days
same,Delta MST,Mus musculus [11],0.3 days
COc1cc(NC(C)CCCN)c2nccc(C)c2c1 (centres undefined),Delta MST,Mus musculus [10],4.9 days
same,Delta MST,Mus musculus [12],9.1 days
same,Delta MST,Mus musculus [13],3 days
same,Cured animals,Plasmodium cynomolgi [14],13
same,Cured animals,Plasmodium cynomolgi [15],8
same,Cured animals,Plasmodium cynomolgi [16],1
same,Delta MST,Mus musculus [17],3.1 days
same,Delta MST,Mus musculus [18],10.1 days
same,Delta MST,Mus musculus [19],5.5 days
Cc1ccnc2c(NC(C)CCCN)cc3c(c12)OCCO3 (centres undefined),Cured animals,Plasmodium cynomolgi [20],0
same,Delta MST,Mus musculus [1],5 days
same,number of mice died of toxicity,Mus musculus [21],5 mice
same,Cured animals,Plasmodium cynomolgi [4],0
same,Delta MST,Mus musculus [5],5 days
same,Delta MST,Mus musculus [6],6.7 days
same,Delta MST,Mus musculus [7],11.1 days
same,Delta MST,Mus musculus [8],8.3 days
COc1cc(NCCCC(C)N)c2ncccc2c1OC (centres undefined),Delta MST,Mus musculus [10],3.1 days
same,Delta MST,Mus musculus [12],7.3 days
same,Cured animals,Plasmodium cynomolgi [22],0
same,Delta MST,Mus musculus [1],5 days
same,Delta MST,Mus musculus [23],9.9 days
same,Cured animals,Plasmodium cynomolgi [24],0
same,Delta MST,Mus musculus [17],1.3 days
same,Delta MST,Mus musculus [19],5.1 days
COc1cc(NC(C)CCCN)c2ncccc2c1 (centres undefined) [PRIMAQUINE],Cured animals,Plasmodium cynomolgi [25],4
same,Delta MST,Mus musculus [10],5 days
same,Cured animals,Plasmodium cynomolgi [22],0
same,Delta MST,Mus musculus [1],5 days
same,Cured animals,Plasmodium cynomolgi [26],10
same,Delta MST,Mus musculus [5],2 days
same,Delta MST,Mus musculus [27],9.4 days
same,Delta MST,Mus musculus [28],5 days
COc1cc(NC(C)CCCN)c2nccc(C)c2c1OC (centres undefined),Cured animals,Plasmodium cynomolgi [29],1
same,Cured animals,Plasmodium cynomolgi [30],3
same,Delta MST,Mus musculus [1],5 days
same,Delta MST,Mus musculus [3],7.1 days
same,Delta MST,Mus musculus [31],9.9 days
same,Delta MST,Mus musculus [17],5.7 days
same,Delta MST,Mus musculus [32],11.9 days
same,Cured animals,Plasmodium cynomolgi [33],0
same,Delta MST,Mus musculus [27],8.9 days
same,Cured animals,Plasmodium cynomolgi [34],11
